Experimental data: ChEMBL document CHEMBL6071149, “Synthesis and photo-induced anticancer activity of new 2-phenylethenyl-1H-benzo[e]indole dyes” (Eur J Med Chem, 2024)

Columns and labels:
G-361 [1] = assay: Cytotoxicity against human G361 cells under dark condition measured after 72 hrs by MTT assay; type: functional, cell-based; conditions: G-361, 72 h
Method in brief: (§1)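 Cells grown in phenol red-free DMEM with 10 % FBS, penicillin/streptomycin, 37 °C, 5 % CO₂. Compound added 24 h after plating and incubated 4 h. Irradiated cells received 414 nm LED light at 20 mW/cm², 10 J/cm², then were incubated 20 h or 68 h more. Dark plates were run in parallel without irradiation. MTT was added for 4 h, formazan dissolved in 10 % SDS, absorbance read at 570 nm. EC50 ± SD.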

G-361 [2] = assay: Cytotoxicity against human G361 cells pretreated for 4 hrs followed by light irradiation of 10 J/cm2 at 414 nm measured after 68 hrs by MTT assay; type: functional, cell-based; conditions: G-361, light or radiation study; method in brief: as §1
[3] = Cytotoxicity against human BJ cells under dark condition measured after 72 hrs by MTT assay; type: toxicity, cell-based; method in brief: as §1

CC1(C)C(/C=C/c2ccc(Br)cc2)=Nc2ccc3ccccc3c21
EC50 (G-361 [1]): 7.6 µM
EC50 (G-361 [2]): 1.3 µM
EC50 at 72 h [3]: > 10 µM

CC1(C)C(/C=C/c2ccc(C#N)cc2)=Nc2ccc3ccccc3c21
EC50 (G-361 [1]): 5.1 µM
EC50 (G-361 [2]): 0.5 µM
EC50 at 72 h [3]: 6.7 µM

CC1(C)C(/C=C/c2ccccc2)=Nc2ccc3ccccc3c21
EC50 (G-361 [1]): 6.5 µM
EC50 (G-361 [2]): 2.8 µM

CC1(C)C(/C=C/c2ccc(F)c([N+](=O)[O-])c2)=Nc2ccc3ccccc3c21
EC50 (G-361 [1]): 7.9 µM
EC50 (G-361 [2]): 1.8 µM

CC1(C)C(/C=C/c2ccc(F)cc2)=Nc2ccc3ccccc3c21
EC50 (G-361 [1]): 7.3 µM
EC50 (G-361 [2]): 4.1 µM

CC1(C)C(/C=C/c2ccc(F)c(C#N)c2)=Nc2ccc3ccccc3c21
EC50 (G-361 [1]): 6.9 µM
EC50 (G-361 [2]): 1.4 µM

CC1(C)C(/C=C/c2cc([N+](=O)[O-])ccc2Cl)=Nc2ccc3ccccc3c21
EC50 (G-361 [1]): > 10 µM
EC50 (G-361 [2]): 7.9 µM

CCN(CC)c1ccc(/C=C/C2=Nc3ccc4ccccc4c3C2(C)C)cc1
EC50 (G-361 [1]): > 10 µM
EC50 (G-361 [2]): > 10 µM

CC1(C)C(/C=C/c2ccc([N+](=O)[O-])cc2)=Nc2ccc3ccccc3c21
EC50 (G-361 [1]): 5.7 µM
EC50 (G-361 [2]): 0.8 µM
EC50 at 72 h [3]: 6 µM

CC1(C)C(/C=C/c2ccc(Cl)c([N+](=O)[O-])c2)=Nc2ccc3ccccc3c21
EC50 (G-361 [1]): 7.2 µM
EC50 (G-361 [2]): 0.3 µM
EC50 at 72 h [3]: > 10 µM

CC1(C)C(/C=C/c2cccc([N+](=O)[O-])c2)=Nc2ccc3ccccc3c21
EC50 (G-361 [1]): 2.9 µM
EC50 (G-361 [2]): 0.4 µM
EC50 at 72 h [3]: 5 µM

Cc1ccc(/C=C/C2=Nc3ccc4ccccc4c3C2(C)C)cc1[N+](=O)[O-]
EC50 (G-361 [1]): 6.6 µM
EC50 (G-361 [2]): 0.9 µM
EC50 at 72 h [3]: 8 µM

CC1(C)C(/C=C/c2cccc(C(F)(F)F)c2)=Nc2ccc3ccccc3c21
EC50 (G-361 [1]): 7.6 µM
EC50 (G-361 [2]): 1.3 µM
EC50 at 72 h [3]: > 10 µM

CC1(C)C(/C=C/c2ccccc2[N+](=O)[O-])=Nc2ccc3ccccc3c21
EC50 (G-361 [1]): 7.8 µM
EC50 (G-361 [2]): 1.1 µM
EC50 at 72 h [3]: > 10 µM

COc1ccc(/C=C/C2=Nc3ccc4ccccc4c3C2(C)C)cc1
EC50 (G-361 [1]): 9.5 µM
EC50 (G-361 [2]): 5.2 µM

CC1(C)C(/C=C/c2ccc(C#N)c(F)c2)=Nc2ccc3ccccc3c21
EC50 (G-361 [1]): 6.2 µM
EC50 (G-361 [2]): 0.6 µM
EC50 at 72 h [3]: 7.2 µM

CC1(C)C(/C=C/c2cc(C(F)(F)F)cc(C(F)(F)F)c2)=Nc2ccc3ccccc3c21
EC50 (G-361 [1]): > 10 µM
EC50 (G-361 [2]): 1.3 µM
EC50 at 72 h [3]: > 10 µM

CC1(C)C(/C=C/c2cccc(C#N)c2)=Nc2ccc3ccccc3c21
EC50 (G-361 [1]): 3.7 µM
EC50 (G-361 [2]): 0.9 µM

CC1(C)C(/C=C/c2ccc(C(F)(F)F)cc2)=Nc2ccc3ccccc3c21
EC50 (G-361 [1]): 4 µM
EC50 (G-361 [2]): 0.9 µM

CN(C)c1ccc(/C=C/C2=Nc3ccc4ccccc4c3C2(C)C)cc1
EC50 (G-361 [1]): > 10 µM
EC50 (G-361 [2]): > 10 µM
